Test results taken from ChEMBL document CHEMBL3792374, “Discovery of a ring-opened derivative of 3-n-butylphthalide bearing NO/H2S-donating moieties as a potential anti-ischemic stroke agent” (Eur J Med Chem, 2016).
The source made the active and inactive calls. No cut-off for these calls is given here.

Assays:
[1] = test system: Rattus norvegicus; test: Antioxidant activity in Sprague-Dawley rat brain tissue model of transient middle cerebral artery occlusion stroke model assessed as increase in glutathione peroxidase levels per mg of protein at 80 mg/kg […] measured 24 hrs after reperfusion by DTNB assay relative to control; type: functional
[2] = test system: Rattus norvegicus; test: Neuroprotective activity in Sprague-Dawley rat model of transient middle cerebral artery occlusion stroke model assessed as neurological deficit at 80 mg/kg administered via oral gavage for 7 days after ischemia onset measured 24 hrs after middle cerebral artery occlusion by Longa's method; type: functional, organism-based; details: in the assay text read “before ischemia onset” for “after ischemia onset”
Outline: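 Male SD rats (280–320 g) received daily gavage for 7 days, with 0.5% CMC-Na as vehicle. Two hours after the last dose they underwent 2 h MCAO with reperfusion under chloral hydrate anesthesia; core temperature was held at 37 °C. Neurological deficit was scored blinded by Longa's method 24 h after reperfusion, between 10 and 11 a.m. Kruskal–Wallis test followed by Mann–Whitney U test.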

[3] = test system: Rattus norvegicus; test: Antioxidant activity in Sprague-Dawley rat brain tissue model of transient middle cerebral artery occlusion stroke model assessed as increase in superoxide dismutase levels per mg of protein at 80 mg/kg […] measured 24 hrs after reperfusion by nitroblue tetrazolium assay relative to control; type: functional
[4] = Antiplatelet activity in rabbit platelet-rich plasma assessed as inhibition of ADP-induced platelet aggregation at 0.1 mM preincubated for 5 mins followed by addition of ADP measured within 5 mins by Borns turbidimetric method; type: functional; details: Oryctolagus cuniculus
Outline: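 Rabbit carotid blood was citrated (3.8%, 9:1). PRP was obtained at 500 g for 10 min and PPP at 3000 g for 10 min. PRP was preincubated in duplicate for 5 min at 37 °C with 0.1 mM compound, plus carboxy-PTIO or BSS where indicated. ADP was then added and maximal light transmission recorded within 5 min, within 3 h of blood collection. Inhibition % was calculated versus control. Mean ± SD of three independent experiments.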

[5] = Antiplatelet activity in rabbit platelet-rich plasma assessed as inhibition of ADP-induced platelet aggregation preincubated for 5 mins followed by addition of ADP measured within 5 mins by Borns turbidimetric method; type: functional; details: Oryctolagus cuniculus
Outline: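 Platelet-rich plasma from citrated rabbit carotid blood was preincubated in duplicate at 37 °C for 5 min with compound at 0.1, 0.2, 0.4, 0.8 or 1.6 mM. ADP-induced aggregation was then recorded turbidimetrically, as maximal light transmission within 5 min. Inhibition was calculated versus vehicle control, and IC50 values were derived. Mean ± SD, n = 6, ANOVA/Tukey.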

CCCCC1OC(=O)c2ccccc21 (stereo not drawn) [RAC-3-N-BUTYLPHTHALIDE]
Activity [1]: 63.55%
Activity [2]: inactive
Activity [3]: 24.36%
inhibition at 100 µM [4]: 12.9%
IC50 [5]: 740 µM
